1 sequence from publication PMC2191409 (The Journal of Experimental Medicine, 1994) can be followed below.

The subject of the assay is MZ2-MEL.61 cells (D-) expressing HLA-A1. The experiment in a line: Peptide sensitization assay. The class given is cell-based, human. The settings on record: CTL clone 20/38. The procedure, abridged: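 Target cells (MZ2-MEL.61, antigen-loss D− variant, HLA-A1+) were 51Cr-labelled for 1 h at 37°C and washed extensively. 1,000 cells/well were preincubated 30 min at 37°C with various concentrations of synthetic test peptide (>90% HPLC purity; stock in 0.02 M PBS). CTL 20/38 were then added in equal volume at E/T 10:1. Chromium release was read after 4 h at 37°C. D+ and D− MZ2-MEL cells without peptide served as reference.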

EVDPIGHVY [MAGE-6 derived peptide]: the “Recognition by the anti-MZ2-D CTL clone” value is recorded as “not recognized”.
